This is an account of results in article PMC6067823 (Organic & biomolecular chemistry, 2018).

In general, IC50 refers to the concentration at which inhibition is half-maximal.

Experiment [1] deals with rat OR-I7. Conditions: cited from earlier work; for Function at rodent OR-I7 (agonist or antagonist), in words: rat OR-I7, earlier study; for IC50: read-out: IC50 (antagonist, estimated).
Experiment [2] deals with T1, mouse OR-I7 (Mus musculus, UniProt Q9QWU6).
T1 sequence (Q9QWU6 1-327): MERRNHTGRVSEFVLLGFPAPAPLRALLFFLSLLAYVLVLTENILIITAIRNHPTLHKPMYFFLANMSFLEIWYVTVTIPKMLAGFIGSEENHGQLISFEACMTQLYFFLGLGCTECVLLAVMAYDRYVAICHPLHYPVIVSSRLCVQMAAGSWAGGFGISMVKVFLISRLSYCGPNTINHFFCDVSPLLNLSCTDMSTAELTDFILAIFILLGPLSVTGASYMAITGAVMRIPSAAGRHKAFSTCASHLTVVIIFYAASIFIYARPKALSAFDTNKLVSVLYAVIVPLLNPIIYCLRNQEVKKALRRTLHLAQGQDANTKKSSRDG
Description: Hana3A GloSensor cAMP assay, inhibition of response to co-applied 5 µM octanal. Type of experiment: cell-based. The following applies: for Relative antagonist potency within the series, in words: side-by-side comparison, Figs. 3 and 4. On the technique in general: Cyclic AMP is a second messenger, typically raised through Gs and lowered through Gi signalling.

Experiment [3] addresses T1, mouse OR-I7. Description: Hana3A GloSensor cAMP assay, compounds applied alone. The following applies: compound applied alone to Hana3A cells expressing mouse OR-I7. Type of experiment: cell-based. In outline:
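Hana3A cells were co-transfected with Rho-tagged mouse OR-I7 (80 ng/well), RTP1S, M3-R and pGloSensor-22F (10 ng/well each). At 18–24 h they were loaded with 2% GloSensor reagent for 2 h. Test compound was applied alone over a concentration range, and luminescence was read every 90 s for 24 min. Signal at 3–7.5 min was summed, baselined and normalized to octanal. Six replicates per plate, mean ± SEM.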

The subject of experiment [4] is rat ORs. The following applies: cited from earlier work.

Structures are written as SMILES. “Also recorded” adds a separate entry of the source.

Turning to `CCCCCCC=O` [heptanal], in experiment [1], the “Function at rodent OR-I7 (agonist or antagonist), in words” value (“Function at rodent OR-I7” below) is “regained their ability to function as agonists”.

As to `O=CCC12CC3CC(CC(C3)C1)C2` [Compound 12], the “Antagonist potency weaker than compound 9” value in experiment [2] (from estimated IC50s, 5 µM octanal, Fig. 4) is reported as 3 fold.

On to `CCC(CC)(CC)CC=O` [Compound 8], for which, in experiment [2] (5 µM octanal), the “Relative antagonist potency within the series, in words” value is “progressively decreased potency”.

For the compound `CCC1(CC=O)CCCCC1` [Compound 11], the “Relative antagonist potency within the series, in words” value in experiment [2] (5 µM octanal) is reported as “unfavorable”.

Regarding `CC1(CC=O)CCCCC1` [Compound 10], the “Relative antagonist potency within the series, in words” value in experiment [2] (5 µM octanal) is listed as “unfavorable”.

With `CCC1CCC(CC=O)CC1` (stereo not shown) [Compound 4, (4-ethylcyclohexyl)ethanal], the “Function at rodent OR-I7” value in experiment [1] is given as “agonists”.

Turning to `O=CCC1CCCCC1` [Compound 2, cyclohexylethanal], the “Activation of mouse OR-I7 (agonist activity), in words” value in experiment [3] was “not a mouse OR-I7 agonist”. Moreover, in experiment [2] (increasing concentrations co-applied with constant 5 µM octanal), the “Response to octanal with co-applied compound (antagonism), in words” value is listed as “reduced in a dose-dependent manner”. Further, the “Function at rodent OR-I7” value in experiment [1] is “antagonists”. Moreover, in experiment [1] (rat OR-I7), the IC50 is 37 µM.

In the case of `CC(C)=CCC[C@@H](C)CC=O` (racemic) [citronellal], the “Agonist activity at rat OR-I7 compared with octanal, in words” value in experiment [1] (rat OR-I7) was “almost as good a rat OR-I7 agonist as octanal”.

As to `CCCCC=O` [Compound 3, Pentanal], the “Function at rodent OR-I7” value in experiment [1] is given as “weak rat OR-I7 antagonist; also recorded: antagonists”. Moreover, in experiment [1] (rat OR-I7), the concentration for half-maximal inhibition (IC50) was 460 µM.

With `CCCCCCCC=O` [Compound 1, octanal], in experiment [1], the “Function at rodent OR-I7” value was “agonists”. In addition, in experiment [4], the “Number of rat ORs activated” value is reported as 33–55.

For `CCC(C)CC=O` (stereo not shown) [Compound 5], the “Increase in antagonist potency relative to pentanal” value in experiment [2] (from estimated IC50s, 5 µM octanal, Fig. 3) is listed as 5 fold.
